These results are taken from ChEMBL document CHEMBL4613269, “2-((4-Arylpiperazin-1-yl)methyl)benzonitrile Derivatives as Orally Available Inhibitors of Hepatitis C Virus with a Novel Mechanism of Action” (J Med Chem, 2020).

Calls of active or inactive are those of the source. The rule behind the calls is not given here.

Data set [1] concerns Hepatitis C virus. Put plainly: Antiviral activity against HCV J6/JFH/JC1 infected in human Huh7.5 cells incubated for 72 hrs by In-Cell Western assay. The settings on record: J6/JFH/JC1, Huh7.5, 72 h. The format is functional, organism-based, Hepacivirus hominis. An outline of the steps: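 Huh7.5 cells infected with HCVcc (MOI 0.1) and treated with compound at the same time for 72 h. Cells fixed with PFA, permeabilized, then stained for HCV Core and GAPDH with IR-dye secondaries. Core signal normalized to GAPDH. Eight-step 1:5 dilutions in triplicate; EC50 by Reed & Muench; mean of three experiments.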

Data set [2] in a line: Selectivity index, ratio of CC50 for cytotoxicity in human Huh7.5 cells assessed as reduction in cell viability incubated for 96 hrs by MTT assay to EC50 for antiviral activity against HCV J6/JFH/JC1 infected in human Huh7.5 cells incubated for 72 hrs by In-Cell Western assay. As to conditions: read-out: Ratio CC50/EC50. The format is toxicity, cell-based. The method in brief:
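HCVcc (MOI=0.1) infected Huh7.5 cells co-treated with eight-step 1:5 serial dilutions, triplicate wells. After 72 h, fixed, permeabilized, and stained for HCV Core and GAPDH with IR-dye secondaries. Core normalized to GAPDH. CC50 came from MTT at 96 h in uninfected Huh7.5 cells. EC50/CC50 were derived by Reed & Muench, mean ± SD of three independent experiments.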

The nature of data set [3]: Selectivity index, ratio of CC50 for cytotoxicity in human Huh7.5 cells assessed as reduction in cell viability incubated for 96 hrs by MTT assay to EC50 antiviral activity against HCV J6/JFH/JC1 infected in human Huh7.5 cells assessed as reduction in viral RNA levels incubated for 72 hrs by qRT-PCR analysis. The format is toxicity, cell-based. As to conditions: read-out: Ratio CC50/EC50. The method in brief:
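Selectivity index = CC50/EC50. CC50: Huh7.5 cells seeded at 3×10^4/cm², medium with compound added at 24 h, MTT read at 96 h. EC50: HCVcc-infected Huh7.5 cells treated for 72 h, HCV RNA by qRT-PCR normalised to GAPDH. Serial 1:5 dilutions in eight steps, Reed & Muench calculation, means ± SD of three independent experiments.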
A general note: Tetrazolium assays rely on reduction of a dye to a coloured formazan, in cell work by metabolically active cells.

For data set [4], the system named is Hepatitis C virus. In words: Antiviral activity against HCV J6/JFH/JC1 infected in human Huh7.5 cells assessed as reduction in viral RNA levels incubated for 72 hrs by qRT-PCR analysis. Type of data set: functional, organism-based. The settings on record: for EC50: J6/JFH/JC1, Huh7.5, 72 h. An outline of the steps: (§1)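 Huh7.5 cells seeded 24 h, then infected with wild-type (or mutant) HCV with compound added at the same time. Incubated 72 h. Intracellular HCV RNA measured by qRT-PCR, 2^-ΔCt method, normalized to GAPDH. Eight-step 1:5 serial dilutions in triplicate; EC50 by Reed & Muench; three independent experiments.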
(In general: In qPCR the cycle at which signal appears reflects the starting amount.)

Data set [5] is described as follows: Cytotoxicity in human Huh7.5 cells assessed as reduction in cell viability incubated for 96 hrs by MTT assay. Type of data set: cell-based. The method in brief:
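Huh7.5 cells seeded 24 h before compound addition. Viability read by MTT at 96 h. Eight-step 1:5 serial dilutions in triplicate; CC50 by Reed & Muench; three independent experiments.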

The nature of data set [6]: Oral bioavailability in Sprague-Dawley rat 15 mg/kg measured after 0.25 to 72 hrs by LC-MS/MS analysis. The format is ADME, organism-based. As to conditions: in vivo.
For data set [7], the system named is Hepatitis C virus. Put plainly: Antiviral activity against HCV genotype 2a pseudoparticle infected in human Huh7.5 cells assessed as reduction in viral replication at 2 to 4 uM. The format is functional, organism-based. As to conditions: Hepacivirus hominis, subtype 2a. An outline of the steps:
(§2)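 Genotype 1b or 2a HCV pseudoparticles made by co-transfecting HEK 293T cells with envelope and luciferase-reporter HIV plasmids; input standardized by luciferase. Huh7.5 cells co-incubated with compound and HCVpp for 4 h at 37°C, washed, then luciferase read at 72 h.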

The test system of data set [8] is Hepatitis C virus. Put plainly: Antiviral activity against HCV genotype 1b pseudoparticle infected in human Huh7.5 cells assessed as reduction in viral replication at 2 to 4 uM. The settings on record: Hepacivirus hominis, subtype 1b. The format is functional, organism-based. The method in brief:
as §2

A short description of data set [9]: Cytotoxicity in African green monkey Vero cells assessed as reduction in cell viability. Type of data set: cell-based. As to conditions: chlorocebus sabaeus.
Data set [10] is described as follows: Selectivity index, ratio of CC50 for cytotoxicity in African green monkey Vero cells to EC50 for Antiviral activity against Coxsackievirus B3 infected in Vero cells. Type of data set: toxicity, cell-based. The settings on record: read-out: Ratio CC50/EC50.
Data set [11] concerns Coxsackievirus B3. In words: Antiviral activity against Coxsackievirus B3 infected in Vero cells assessed as reduction in virus-induced cytopathic effect incubated for 48 hrs by Reed-Muench method. The format is functional, organism-based. The settings on record: Enterovirus B. (In general: Damage to the host cells serves as the signal in cytopathic effect assays.)
The test system of data set [12] is Hepatitis C virus. Put plainly: Antiviral activity against HCV GS4.3 infected in human Huh7.5 cells assessed as reduction in viral replication at 0.3125 to 5 uM simultaneously treated with viral infection for 4 hrs and measured after 72 hrs by In-Cell Western assay. As to conditions: Hepacivirus hominis. The format is functional, organism-based. An outline of the steps:
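Huh7.5 cells infected with HCV while incubated with compound, either for 4 h across a concentration series or at 1.0 µM for varied times down to 15 min. Supernatant then replaced with fresh medium. Intracellular Core protein measured by In-Cell Western at 72 h.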

In data set [13] the test system is Hepatitis C virus. In words: Antiviral activity against HCV expressing NS3 A156T mutant by qRT-PCR analysis based by Reed-Muench method. The format is functional, organism-based, Hepacivirus hominis. The method in brief:
(§3)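 Huh7.5 cells seeded at 3×10^4/cm², infected 24 h later with wild-type or mutant HCV stock while compound or solvent was added at the same time. Intracellular HCV RNA measured by qRT-PCR at 72 h, normalised to GAPDH, 2^-ΔCT method. EC50 by Reed & Muench from eight-step 1:5 serial dilutions, triplicate wells.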

The test system of data set [14] is Hepatitis C virus. Put plainly: Antiviral activity against HCV GS4.3 infected in human Huh7.5 cells assessed as reduction in viral NS3 protein levels at 1 uM incubated for 72 hrs by Western blot assay. Type of data set: functional, organism-based. As to conditions: Hepacivirus hominis.
Data set [15] deals with Hepatitis C virus. In words: Antiviral activity against wild type HCV by qRT-PCR analysis based by Reed-Muench method. The format is functional, organism-based, Hepacivirus hominis. An outline of the steps:
as §1

The test system of data set [16] is Hepatitis C virus. In words: Antiviral activity against HCV genotype 2a pseudoparticle infected in human Huh7.5 cells assessed as reduction in viral replication at 10 uM. The format is functional, organism-based. As to conditions: Hepacivirus hominis, subtype 2a. An outline of the steps:
as §2

Data set [17] deals with Hepatitis C virus. In words: Antiviral activity against HCV genotype 1b pseudoparticle infected in human Huh7.5 cells assessed as reduction in viral replication at 10 uM. The format is functional, organism-based. The settings on record: Hepacivirus hominis, subtype 1b. The method in brief:
as §2

Data set [18] in a line: Selectivity index, ratio of CC50 for cytotoxicity in African green monkey Vero E6 cells to EC50 for Antiviral activity against Zika virus infected in Vero E6 cells. As to conditions: read-out: Ratio CC50/EC50. Type of data set: toxicity, cell-based, Vero C1008.
A short description of data set [19]: Cytotoxicity in African green monkey Vero E6 cells assessed as reduction in cell viability. Type of data set: cell-based, Vero C1008. The settings on record: chlorocebus sabaeus.
In data set [20] the test system is Hepatitis C virus. In words: Antiviral activity against HCV expressing NS5B S282T mutant by qRT-PCR analysis based by Reed-Muench method. The format is functional, organism-based, Hepacivirus hominis. An outline of the steps: as §3
The nature of data set [21]: Cytotoxicity in MDCK cells assessed as reduction in cell viability. The format is cell-based, Canis lupus familiaris. The settings on record: dog.
A short description of data set [22]: Selectivity index, ratio of CC50 for cytotoxicity in MDCK cells to EC50 for Antiviral activity against influenza A virus H3N2/95-359 infected in MDCK cells. Type of data set: toxicity, cell-based. The settings on record: dog, read-out: Ratio CC50/EC50.
Data set [23] has as its system Influenza A virus. In words: Antiviral activity against influenza A virus H3N2/95-359 infected in MDCK cells assessed as reduction in virus-induced cytopathic effect incubated for 48 hrs by Reed-Muench method. The settings on record: H3N2/95-359, MDCK. The format is functional, organism-based.
Data set [24] relates to Hepatitis C virus. In words: Antiviral activity against HCV expressing NS3 D168V mutant by qRT-PCR analysis based by Reed-Muench method. Type of data set: functional, organism-based, Hepacivirus hominis. An outline of the steps:
as §3

Regarding `CN(C)CCN(C)c1ccc(C#N)c(CN2CCN(c3ccc(Br)cc3)CC2)c1`, the EC50 (commonly the concentration needed to bring the measured effect to its halfway point) came to 0.104 µM in [1] and 0.031 µM in [4]. Also, the selectivity ratio in [2] amounted to 128; in data set [3] it was 503. The Activity result in data set [4] (Hepacivirus hominis) is “Dose-dependent effect”. Further, the CC50 (in general, the concentration at which the toxic effect on the cells reaches its halfway point) at 96 h in data set [5] lay within 13.3 to 15.6 µM.

On to `CN(C)CCN(C)c1ccc(C#N)c(CN(C)c2ccc(Cl)cc2)c1`, for which the EC50 turned out to be 0.506 µM in data set [1] and 0.18 µM in data set [4]. Also, the selectivity ratio in data set [2] was found to be 30.6. Moreover, the cytotoxic concentration (CC50) at 96 h in [5] worked out at 15.5 µM. Besides, the bioavailability (usually the share of a dose that reaches the circulation, judged against a reference dose that is usually intravenous) in [6] is less than 5%.

With `Cc1nc(Nc2ncc(C(=O)Nc3c(C)cccc3Cl)s2)cc(N2CCN(CCO)CC2)n1`, the outcome in [7] and in [8] was Active.

Turning to `Cc1cc(CCCOc2c(C)cc(-c3noc(C(F)(F)F)n3)cc2C)on1` [PLECONARIL], the cytotoxic concentration (CC50) in data set [9] is more than 1.05 µM. Besides, in data set [10], the selectivity ratio was more than 525. Besides, in data set [11], the EC50 came to 0.002 µM.

Consider `CCC[C@H](NC(=O)[C@@H]1[C@H]2CCC[C@H]2CN1C(=O)[C@@H](NC(=O)[C@@H](NC(=O)c1cnccn1)C1CCCCC1)C(C)(C)C)C(=O)C(=O)NC1CC1` [TELAPREVIR], for which the result in data set [12], in data set [16] and in data set [17] was inactive. The half-maximal effective concentration (EC50) in [13] is 1.21 µM; in [1], 0.146 µM; in [15] it was 0.0078 µM. Moreover, the result in [14] was Active. Moreover, in data set [2], the selectivity ratio turned out to be 377. Further, the half-maximal cytotoxic concentration (CC50) at 96 h in [5] is 55 µM.

As for `Cc1ccc(NCc2cc(N3CCN(C)CC3)ccc2C#N)cc1`, in data set [4], the concentration giving a half-maximal response (EC50) came to 1.62 µM. Besides, the 50% cytotoxic concentration (CC50) at 96 h in data set [5] was 37.4 µM. Further, the bioavailability in data set [6] was less than 5%.

For `NC(=O)c1ncn([C@@H]2O[C@H](CO)[C@@H](O)[C@H]2O)n1` [RIBAVIRIN], the selectivity ratio in [18] was more than 6. For the same molecule, the CC50 in data set [19] was more than 200 µM.

`CC(C)OC(=O)[C@H](C)N[P@](=O)(OC[C@H]1O[C@@H](n2ccc(=O)[nH]c2=O)[C@](C)(F)[C@@H]1O)Oc1ccccc1` [SOFOSBUVIR]: the EC50 in [1] is 0.104 µM; in [4] it was 0.046 µM; in [15] it was 0.0294 µM; in data set [20], 0.148 µM. Besides, the selectivity ratio in data set [2] was more than 1920; in data set [3], more than 4350. Further, the CC50 at 96 h in [5] was more than 200 µM.

Consider `CCOC(=O)C1=C[C@@H](OC(CC)CC)[C@H](NC(C)=O)[C@@H](N)C1` [OSELTAMIVIR], for which, in data set [21], the CC50 is more than 640 µM. Further, the selectivity ratio in data set [22] is more than 299. In addition, the concentration for a half-maximal effect (EC50) in data set [23] is 2.14 µM.

Consider `Cc1ccc(NCc2cc(N3CCOCC3)ccc2C#N)cc1`, for which the concentration for a half-maximal effect (EC50) in data set [4] was more than 66.7 µM. In addition, the CC50 at 96 h in [5] turned out to be 133 µM.

In the case of `COc1ccc2c(O[C@@H]3C[C@H]4C(=O)N[C@]5(C(=O)NS(=O)(=O)C6CC6)C[C@H]5/C=C/CCCCN(C)C(=O)[C@@H]4C3)cc(-c3nc(C(C)C)cs3)nc2c1C`, the EC50 is more than 1 µM in [24] and 0.0092 µM in data set [15].

Take `Cc1ccc(N(C)Cc2cc(N3CCN(C)CC3)ccc2C#N)cc1`: the concentration for a half-maximal effect (EC50) in data set [4] came out at 0.89 µM. The CC50 at 96 h in data set [5] came to 82 µM.
